For experiment [1], the target named is Rad4-BRCT3,4 (BRCT3,4 segment of S. pombe Rad4^TopBP1) (S. pombe) (UniProt P32372). Put plainly: fluorescence polarisation.
Experiment [2] has as its target Rad4-BRCT1,2 (BRCT1,2 segment of S. pombe Rad4^TopBP1) (S. pombe) (UniProt P32372). Put plainly: fluorescence polarisation.
For experiment [3], the target named is Rad4-BRCT1,2 K56E (S. pombe) (UniProt P32372). Put plainly: fluorescence polarisation. (In general: In fluorescence polarisation assays a small probe gives low polarisation when free and higher when bound to something large.)
Experiment [4] has as its target Rad4-BRCT1,2 K151E (S. pombe) (UniProt P32372). Put plainly: fluorescence polarisation.
The target of a further experiment is T1, Rad4-BRCT1,2 (Schizosaccharomyces pombe, UniProt P32372).
T1 sequence (P32372 1-186 limits assumed): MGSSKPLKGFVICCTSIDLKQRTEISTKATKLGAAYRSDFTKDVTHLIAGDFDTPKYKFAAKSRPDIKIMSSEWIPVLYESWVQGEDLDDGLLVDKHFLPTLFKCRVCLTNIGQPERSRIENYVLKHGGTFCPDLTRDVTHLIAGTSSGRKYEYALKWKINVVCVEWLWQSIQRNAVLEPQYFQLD
Put plainly: Co-crystallisation with Rad4-BRCT1,2. In kind it is binding, S. pombe. The conditions noted are these: co-crystal X-ray structure. The procedure, abridged:
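S. pombe Rad4 BRCT1,2 construct expressed in E. coli and purified by affinity tags and conventional column chromatography. Crystals of protein and complexes grown by hanging-drop vapour diffusion. Diffraction data collected from single crystals on a home source or synchrotron. Structures phased by molecular replacement and refined.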

For the next experiment, the target named is T2, Rad4-BRCT1,2 K56E (S. pombe, UniProt P32372 1-186, K56E).
T2 sequence: T1 sequence (P32372 1-186 limits assumed) with K56E
Put plainly: fluorescence polarisation.

Another experiment concerns the target T3, Rad4-BRCT1,2 K151E (S. pombe, UniProt P32372 1-186, K151E).
T3 sequence: T1 sequence (P32372 1-186 limits assumed) with K151E
Put plainly: fluorescence polarisation.

Positions count from the first letter of the chain named. Where no end group is shown, it is not given here. [ ]: non-standard residue; d: D form. pT = C[C@@H](OP(=O)(O)O)[C@H](N)C(=O)O

Chain of Rad4-BRCT3,4 (BRCT3,4 segment of S. pombe Rad4^TopBP1) (S. pombe) (P32372 291-494): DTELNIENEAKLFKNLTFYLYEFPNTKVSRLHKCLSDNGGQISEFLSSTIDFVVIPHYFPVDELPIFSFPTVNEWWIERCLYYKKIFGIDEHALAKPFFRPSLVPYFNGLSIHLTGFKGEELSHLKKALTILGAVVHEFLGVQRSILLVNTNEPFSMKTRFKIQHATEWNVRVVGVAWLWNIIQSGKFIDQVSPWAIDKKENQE

For orientation: Kd means the equilibrium constant for the complex coming apart. Lower therefore signals tighter binding. On to “Rad9 C-terminal tail peptide phosphorylated on Thr412 and Ser423”, for which the Kd in experiment [1] was 6400 nM. That is a single-digit micromolar value.
Molecule “Crb2 peptide phosphorylated on both Thr215 and Thr235 (fluorescence polarisation)” came in with a Kd in experiment [2] of 1970 nM.
Consider “Rad9 C-terminal tail peptide phosphorylated on Ser423”, for which the Kd in experiment [1] came to 8600 nM. In other words, the single-digit micromolar range.
“Rad9 C-terminal tail peptide phosphorylated on Thr412”: in experiment [1], the Kd was 1900 nM. This Kd lies about 4.5-fold lower than the previous one.
On to “Crb2-pThr187 phosphopeptide, fluorescently labelled”, for which the Kd in experiment [2] turned out to be 500 nM; in experiment [3], 2200 nM; in experiment [4], 400 nM.
As to 184 – Val Pro Glu pThr Val – 188, on Rad4-BRCT1,2, the “site occupancy in co-crystal structure with Rad4-BRCT1,2 (in words)” value was “peptide molecules bound to both BRCT domains”.
Turning to “232 – Val Glu Ser pThr Pro – 236 [Crb2 phosphopeptide (residues 229-241)]”, the “site occupancy in co-crystal structure with Rad4-BRCT1,2 (in words)” value on Rad4-BRCT1,2 is “only the BRCT2 site was occupied”.
As to RVES[pT]PPAFLP (also: fluorescein label, site not given here) [Crb2-pThr235 phosphopeptide, fluorescently labelled], the figures for the dissociation constant Kd with Rad4-BRCT1,2 K56E and with Rad4-BRCT1,2 K151E were 11700 nM and 59000 nM, respectively.

The record behind these values is paper PMC4944838 (Molecular cell, 2013).
